Compound activity deposited in PubChem BioAssay by The Scripps Research Institute Molecular Screening Center.
OX1R antag-1: blocks the human orexin 1 receptor; OX1R-expressing cells, FRET antagonist read-out; actives 1.8% (n = 330,000); O43613; inhibition, % at 6.6 µM; in the data active = inhibition mostly above about 38%, no sharp cut-off; inactive = mostly below about 40%
TAAR1 antag: antagonists of human TAAR1 | Q96RJ0 | CHO RD-HGA16 TAAR1, Fluo-8 calcium fluorescence, antagonist | inhibition, % at 3 µM | actives 1.5% (n = 360,000);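 active = inhibition above a per-plate cutoff, the mean inhibition of test compounds on that plate plus 3 SD, cut at about 49% in these data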
Target sequence (Q96RJ0 whole entry, looked up): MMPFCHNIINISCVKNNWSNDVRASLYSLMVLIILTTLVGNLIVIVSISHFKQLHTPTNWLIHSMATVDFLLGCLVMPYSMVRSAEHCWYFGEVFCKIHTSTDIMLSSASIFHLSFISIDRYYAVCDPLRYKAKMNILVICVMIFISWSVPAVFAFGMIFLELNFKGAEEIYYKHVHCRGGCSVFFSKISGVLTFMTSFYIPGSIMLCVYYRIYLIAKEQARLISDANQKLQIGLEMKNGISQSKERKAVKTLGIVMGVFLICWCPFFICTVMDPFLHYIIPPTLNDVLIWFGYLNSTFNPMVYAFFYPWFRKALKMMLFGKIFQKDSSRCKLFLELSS
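Test system: hTAAR1-expressing CHO RD-HGA16 cells, Gα16-coupled; Probe or stimulus: EC80 β-phenethylamine stimulus; Compound dosing: single nominal final test compound concentration of 3 µM; Timing: 140 s kinetic read after compound, 140 s after agonist; Signal: Fluo-8 calcium-sensitive fluorescence; Measure: % inhibition of agonist calcium response; Controls: DMSO and EC80 PEA controls.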
OX1R antag-2: human HCRTR1 antagonism; O43613; CHO/OX1R cells, Fluo-8 calcium fluorescence, orexin A; inhibition, % at 5 µM; actives 0.43% (n = 330,000);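 active = inhibition above its plate's threshold, mean inhibition of all tested compounds on the plate plus 3 SD, cut at about 37% in these data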
GalR3 antagonist: blocks the human galanin receptor 3 | HEK293 GalR3-CNG cAMP membrane potential fluorescence; galR3 body fused to GalR1 C-terminus | actives 0.44% (n = 360,000) | inhibition, % at 3 µM | O60755 | AID 651719;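 active = inhibition above the screen-wide average plus 3 SD, cut at about 13% in these data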;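 note: forskolin and galanin both at EC90 stimulate the cells; cAMP rise reported by CNG channel membrane potential dye signal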
Target sequence (O60755 1-299 limits assumed): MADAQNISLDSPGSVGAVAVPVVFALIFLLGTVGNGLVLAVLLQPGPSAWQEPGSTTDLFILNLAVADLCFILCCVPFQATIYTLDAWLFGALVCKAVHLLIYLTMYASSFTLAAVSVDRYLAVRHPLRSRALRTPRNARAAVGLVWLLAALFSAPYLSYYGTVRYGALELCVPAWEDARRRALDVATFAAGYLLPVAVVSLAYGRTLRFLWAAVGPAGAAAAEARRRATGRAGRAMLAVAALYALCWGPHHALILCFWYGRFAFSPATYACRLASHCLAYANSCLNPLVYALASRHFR
TAAR1 agonist: human TAAR1 agonism. Q96RJ0. CHO RD-HGA16 TAAR1, Fluo-8 calcium fluorescence; vehicle wells 0%, saturating PEA agonist 100%. activation, % at 3 µM. actives 0.99% (n = 360,000). AID 624467;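 active = activation above the mean activation of all test compounds in the run plus 3 SD, cut at about 38% in these data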
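Test system: RD-HGA16 (CHO) cells co-expressing Gα16 and hTAAR1 / Benchmarks: DMSO vehicle as 0%, PEA at EC100 as 100% / Repeats: no replicates (n 1) / Measure: % activation from peak over basal fluorescence ratio, DMSO-to-PEA scaled / Timing: 17-24 h plating, Fluo-8 75 min 37 °C, 30 min RT / Technique: kinetic Fluo-8 calcium fluorescence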
CHO parental Ca: counter-screen: ATP calcium response change in parental CHO cells; parental CHO-K1, ATP-induced calcium, Fluo-8 fluorescence; inhibition, % at 5.6 µM; actives 0.63% (n = 330,000); AID 463079;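 active = inhibition above that plate's mean sample inhibition plus 3 SD, cut at about 26% in these data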
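test system = CHO parental line | reagent = ATP stimulus | measured by = intracellular calcium via Fluo-8 no-wash fluorescent dye | control set = ATP and no-ATP DMSO wells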
A number is an active result; n = inactive; x = no result given. Compounds with a hit are over-represented: about 4.2% of the library has one in this group of screens.

SMILES	OX1R antag-1	TAAR1 antag	OX1R antag-2	GalR3 antagonist	TAAR1 agonist	CHO parental Ca
CCn1c(SCC(=O)c2cc(C)n(CC3CCCO3)c2C)nc2ccccc21 (stereo unspecified)	77	n	n	n	n	n
Cc1nonc1C(=O)N/N=C/c1ccc(O)c(O)c1	n	n	n	n	n	n
COc1ccc(CNC(=O)Nc2ccc(C)cc2)cc1	n	n	n	n	n	37
O=C(CCCSc1nc2ccccc2[nH]1)N1CCN(c2ccc([N+](=O)[O-])cc2)CC1	n	n	59	n	n	50
O=C(Nc1ccc([N+](=O)[O-])cc1)Nc1cnccn1	67.5	n	n	n	n	n
Cn1c(SCC(=O)N2CCCC2)nc2ccccc2c1=O	n	n	n	n	n	n
O=C1c2ccccc2-c2onc3ccc(NCCCn4ccnc4)c1c23	46	x	57	x	x	40
Cc1cccc(OC(C)C(=O)Nc2nccs2)c1 (stereo unspecified)	n	n	n	n	n	n
CN(C)C(=O)CSc1nc2ccc(N3C(=O)c4ccccc4C3=O)cc2s1	n	n	n	n	n	n
COc1ccccc1NS(=O)(=O)c1cc(NC(=O)c2ccc(Cl)nc2)ccc1Cl	n	56	n	n	n	n
O=C(C[n+]1ccc(C(=O)c2ccccc2)cc1)Nc1ccccc1OC(F)F	46	n	n	n	n	n
O=C1NC(=Nc2ccccc2)c2c1cccc2[N+](=O)[O-]	73.5	n	n	n	n	n
c1ccc(CN2CCN(c3ncnc4c3[nH]c3ccccc34)CC2)cc1	n	n	n	60.1	n	46.3
COc1ccc2c(C(=O)NCCCCO)c(-c3ccc(S(C)(=O)=O)cc3)sc2c1	n	n	n	n	n	n
CC(C)(O)C(=O)N=Nc1c(O)[nH]c2ccccc12	n	n	n	n	n	n
O=c1oc2c3c(nn2c2ccccc12)CCCC3	67	n	n	n	n	n
Cc1cccc(C)c1OCC(O)CN1CCc2ccccc2C1 (stereo unspecified)	n	n	n	n	n	n
COc1ccc(/C=N/NC(=O)c2sc3nc(C)cc(C)c3c2N)cc1	n	n	n	n	n	n
Cc1ccc(NC(=O)c2ccccc2)cc1	n	n	n	n	n	n
COc1cccc(-c2cccc(-c3nc(C(=O)NCCCN4CCOCC4)cc4c3[C@H](CCO)N(S(=O)C(C)(C)C)C4)c2)c1 (stereo partly specified)	x	52	x	n	n	x
O=C(N/N=C/c1ccc(O)cc1)Nc1cccc2nsnc12	n	67	n	n	38	n
O=[N+]([O-])c1c(NCCCO)cc(Sc2nc3ccccc3s2)c2nonc12	45	x	54	x	x	51
CNC(=O)/C(C#N)=c1\s/c(=C/C(=O)OC)c(=O)n1-c1ccccc1	69	n	n	n	n	n
CC(=O)c1ccc(NC(=S)NCc2ccc(Cl)cc2Cl)cc1	n	n	40.3	n	n	39.9
Cc1cc(N2CCCC2)nc(SCC(=O)c2ccccc2)n1	n	n	n	n	n	n
SMILES	OX1R antag-1	TAAR1 antag	OX1R antag-2	GalR3 antagonist	TAAR1 agonist	CHO parental Ca
COc1cccc(NS(=O)(=O)NC(=O)c2c[nH]c3ccccc23)c1	n	n	n	n	n	n
COc1ccc(OC)c(S(=O)(=O)N2CCN(c3c(C)cccc3C)CC2)c1	n	n	n	x	n	26
CCOc1ccc(Cc2nn[nH]n2)cc1	n	n	n	n	n	n
CCOc1ccc2[nH]c(=O)c(CN(Cc3ccccc3OC)C(=O)c3ccccc3)cc2c1	n	n	n	n	n	n
CC(C)Cn1c(N)c(C(=O)COC(=O)c2cc(S(=O)(=O)N3CCOCC3)ccc2Br)c(=O)n(C)c1=O	n	54	n	n	n	n
Cc1ccc(C)c(S(=O)(=O)N2CCCOC2CNC(=O)C(=O)NCCc2ccccc2)c1 (stereo unspecified)	54	n	n	n	n	n
CCc1nc(C)cn1S(=O)(=O)c1cc(C)c(OC)cc1C	n	n	n	n	n	n
COc1cc(OC)c2c(-c3ccccc3)cc(=O)oc2c1C(CCN1CCCC(C)C1)c1ccc2c(c1)OCO2 (stereo unspecified)	n	n	n	n	n	n
CCN(CC)C(=O)c1cccc(-c2csc(C(O)c3cccc(Cl)c3)n2)c1 (stereo unspecified)	x	57.0	x	n	n	x
CCOc1ccc(-c2nc3ccccc3c(=O)o2)cc1	n	n	n	n	n	n
COc1ccc(C(=O)NNC(=O)C2CC=CCC2)cc1 (stereo unspecified)	n	n	n	n	n	n
Cc1ccc(C)c(S(=O)(=O)N2CCCCC2CCNC(=O)C(=O)NCc2ccco2)c1 (stereo unspecified)	41	n	n	n	n	n
CC(C)(C)c1nc(NC(=O)Nc2ccccc2)sc1Br	n	n	60	n	n	47
Cc1cc(C)c(N(C(=O)CN2C(=O)c3ccccc3S2(=O)=O)C(C(=O)NCC2CCCO2)c2ccc(F)cc2)c(C)c1 (stereo unspecified)	n	52	n	n	n	n
COc1cccc2cc(C(=O)NCC3CCCO3)c(=O)oc12 (stereo unspecified)	77	n	n	n	n	n
CC(=O)Oc1ccc2oc(/C=C/N(C)C)c([N+](=O)[O-])c2c1	50	n	n	n	n	n
O=C(CCN1C(=O)c2cccc([N+](=O)[O-])c2C1=O)Nc1nccs1	n	n	n	n	n	n
Cc1ccc(C)c(CC(=O)N2CCCCC2c2cc(C(=O)Nc3cccc(C#N)c3)no2)c1 (stereo unspecified)	x	n	x	n	48	x
COc1ccc(N=Cc2ccccc2O)cc1	x	n	x	n	n	x
CCOc1cc(CNCCO)cc(Br)c1OCc1ccccc1Cl	n	n	n	n	46	n
O=C(Nc1cccc([N+](=O)[O-])c1)c1cnccn1	n	n	n	n	n	n
C/C(=N\NC(=O)c1ccncc1)c1cc2ccccc2oc1=O	n	n	n	n	n	n
O=C(O)C1C2C=CC(C2)C1C(=O)Nc1ccccc1Br (stereo unspecified)	n	n	n	n	n	n
CCOc1ccccc1C(=O)Nc1ccccc1O	n	n	n	n	n	n
Nc1ccc2sc(N)nc2c1	n	n	n	n	n	n
CC(C)(C)n1cnc2cc(NS(=O)(=O)c3ccc(Br)cc3)ccc21	n	n	60	n	n	58
COCCn1c(SCC(=O)Nc2ccc3c(c2)OCCO3)nnc1-c1c[nH]c2ccccc12	50	n	n	n	n	n
O=C(Nc1nc(-c2ccc(Cl)cc2)cs1)NC1CCCCC1	n	n	n	n	n	n
